Laboratory results published in ChEMBL document CHEMBL5705888, “Substrate specificity and inhibitors of LRRK2, a protein kinase mutated in Parkinson's disease” (Biochem J, 2009).
pIC50: −log10 of the molar value. The source made the active and inactive calls. The rule behind the calls is not given here.

Experiments:
[1] = biological target: T1, Leucine-rich repeat serine/threonine-protein kinase 2 (Homo sapiens, UniProt Q5S007); test: Inhibition of LRRK2 in human Flp-In-T-REx-293 cells harboring GFP-tagged constitutively active G14V-Rho mutant assessed as inhibition of ERM phosphorylation at 10 uM incubated for 1 hr in presence of LRRKtide by immunoblot analysis; assay type: cell-based
T1 sequence (Q5S007 whole entry): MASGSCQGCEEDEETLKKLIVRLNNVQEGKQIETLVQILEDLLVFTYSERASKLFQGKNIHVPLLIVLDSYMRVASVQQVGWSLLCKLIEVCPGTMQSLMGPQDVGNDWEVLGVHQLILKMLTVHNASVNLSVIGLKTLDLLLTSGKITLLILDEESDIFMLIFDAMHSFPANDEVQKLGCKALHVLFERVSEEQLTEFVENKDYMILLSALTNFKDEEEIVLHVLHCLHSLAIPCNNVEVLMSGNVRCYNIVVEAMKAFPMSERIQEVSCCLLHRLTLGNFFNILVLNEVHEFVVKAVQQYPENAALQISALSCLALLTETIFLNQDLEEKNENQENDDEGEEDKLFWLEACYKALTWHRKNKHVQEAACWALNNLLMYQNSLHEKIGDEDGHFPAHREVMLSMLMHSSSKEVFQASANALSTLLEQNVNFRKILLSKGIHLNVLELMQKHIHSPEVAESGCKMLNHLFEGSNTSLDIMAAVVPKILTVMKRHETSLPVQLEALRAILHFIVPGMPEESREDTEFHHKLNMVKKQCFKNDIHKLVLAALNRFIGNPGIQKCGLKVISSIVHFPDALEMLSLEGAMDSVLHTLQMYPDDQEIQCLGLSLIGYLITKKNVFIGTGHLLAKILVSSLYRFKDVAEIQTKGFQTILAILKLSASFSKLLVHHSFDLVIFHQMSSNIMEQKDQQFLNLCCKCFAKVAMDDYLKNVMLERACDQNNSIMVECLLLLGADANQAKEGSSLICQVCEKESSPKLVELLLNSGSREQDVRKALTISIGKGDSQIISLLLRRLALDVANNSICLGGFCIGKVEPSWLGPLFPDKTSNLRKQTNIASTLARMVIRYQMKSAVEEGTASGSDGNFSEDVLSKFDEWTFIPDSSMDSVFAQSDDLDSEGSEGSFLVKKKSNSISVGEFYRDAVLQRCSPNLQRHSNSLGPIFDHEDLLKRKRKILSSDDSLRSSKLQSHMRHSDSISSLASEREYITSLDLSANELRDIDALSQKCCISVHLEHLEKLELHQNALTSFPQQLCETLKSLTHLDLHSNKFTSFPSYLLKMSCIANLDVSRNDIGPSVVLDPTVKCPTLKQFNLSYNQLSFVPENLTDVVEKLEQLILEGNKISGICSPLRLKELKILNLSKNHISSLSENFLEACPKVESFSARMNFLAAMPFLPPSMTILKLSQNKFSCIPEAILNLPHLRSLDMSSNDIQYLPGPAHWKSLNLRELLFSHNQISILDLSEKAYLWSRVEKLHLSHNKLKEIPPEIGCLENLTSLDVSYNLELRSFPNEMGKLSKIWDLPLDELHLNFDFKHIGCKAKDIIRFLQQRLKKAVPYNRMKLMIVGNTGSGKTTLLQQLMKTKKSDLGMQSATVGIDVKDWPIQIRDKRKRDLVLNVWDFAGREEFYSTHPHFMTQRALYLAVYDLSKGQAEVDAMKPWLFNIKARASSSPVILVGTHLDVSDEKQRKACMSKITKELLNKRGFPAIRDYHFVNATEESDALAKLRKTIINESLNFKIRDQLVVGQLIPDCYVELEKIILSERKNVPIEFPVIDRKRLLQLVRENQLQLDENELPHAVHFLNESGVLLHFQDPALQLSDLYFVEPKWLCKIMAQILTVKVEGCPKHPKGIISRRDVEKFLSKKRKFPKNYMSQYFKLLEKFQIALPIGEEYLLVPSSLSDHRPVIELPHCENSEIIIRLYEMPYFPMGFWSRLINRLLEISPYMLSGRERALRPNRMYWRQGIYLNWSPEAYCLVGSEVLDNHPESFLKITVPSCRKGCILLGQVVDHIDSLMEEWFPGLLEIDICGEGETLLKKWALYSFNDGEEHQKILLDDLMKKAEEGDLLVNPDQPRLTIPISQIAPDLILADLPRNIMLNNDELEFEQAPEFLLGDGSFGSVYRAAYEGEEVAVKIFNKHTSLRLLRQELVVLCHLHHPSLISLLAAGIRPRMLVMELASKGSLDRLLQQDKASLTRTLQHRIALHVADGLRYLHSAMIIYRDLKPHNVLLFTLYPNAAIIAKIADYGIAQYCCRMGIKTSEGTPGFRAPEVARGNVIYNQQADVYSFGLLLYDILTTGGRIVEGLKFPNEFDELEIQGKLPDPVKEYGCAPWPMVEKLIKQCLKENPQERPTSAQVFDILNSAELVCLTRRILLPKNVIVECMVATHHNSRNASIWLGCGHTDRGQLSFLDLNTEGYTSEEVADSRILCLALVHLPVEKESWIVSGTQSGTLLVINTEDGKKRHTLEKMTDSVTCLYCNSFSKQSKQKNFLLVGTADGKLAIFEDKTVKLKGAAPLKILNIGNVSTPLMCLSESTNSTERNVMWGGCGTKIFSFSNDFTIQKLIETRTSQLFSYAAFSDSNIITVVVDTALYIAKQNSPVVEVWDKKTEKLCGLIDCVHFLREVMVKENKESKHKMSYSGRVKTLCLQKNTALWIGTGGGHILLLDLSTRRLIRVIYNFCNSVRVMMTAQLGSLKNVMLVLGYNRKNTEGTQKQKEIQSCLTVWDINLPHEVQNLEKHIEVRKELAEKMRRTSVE
Outline: (§1)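 Flp-in T-REx cells carrying GFP-tagged G14V-Rho were left uninduced or induced with 1 μg/ml doxycycline. At 7 h, compound at 10 μM was added for 1 h. Cells were lysed in SDS lysis buffer, run on 4–12% gels and immunoblotted with pan-phospho-ERM antibody (1 μg/ml in milk/TBST containing 10 μg/ml LRRKtide).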

[2] = biological target: T1, Leucine-rich repeat serine/threonine-protein kinase 2; test: Inhibition of LRRK2 in human Flp-In-T-REx-293 cells assessed as inhibition of ERM phosphorylation at 10 uM incubated for 1 hr in presence of LRRKtide by immunoblot analysis; assay type: cell-based; outline: as §1
[3] = biological target: T2, Serine/threonine-protein kinase TBK1 (Homo sapiens) (UniProt Q9UHD2); test: Inhibition of TBK1 (unknown origin) at 1 uM incubated for 30 mins in presence of [gamma-33P]ATP by multidrop micro reagent based assay relative to control; values are per cent of control
T2 sequence (whole entry): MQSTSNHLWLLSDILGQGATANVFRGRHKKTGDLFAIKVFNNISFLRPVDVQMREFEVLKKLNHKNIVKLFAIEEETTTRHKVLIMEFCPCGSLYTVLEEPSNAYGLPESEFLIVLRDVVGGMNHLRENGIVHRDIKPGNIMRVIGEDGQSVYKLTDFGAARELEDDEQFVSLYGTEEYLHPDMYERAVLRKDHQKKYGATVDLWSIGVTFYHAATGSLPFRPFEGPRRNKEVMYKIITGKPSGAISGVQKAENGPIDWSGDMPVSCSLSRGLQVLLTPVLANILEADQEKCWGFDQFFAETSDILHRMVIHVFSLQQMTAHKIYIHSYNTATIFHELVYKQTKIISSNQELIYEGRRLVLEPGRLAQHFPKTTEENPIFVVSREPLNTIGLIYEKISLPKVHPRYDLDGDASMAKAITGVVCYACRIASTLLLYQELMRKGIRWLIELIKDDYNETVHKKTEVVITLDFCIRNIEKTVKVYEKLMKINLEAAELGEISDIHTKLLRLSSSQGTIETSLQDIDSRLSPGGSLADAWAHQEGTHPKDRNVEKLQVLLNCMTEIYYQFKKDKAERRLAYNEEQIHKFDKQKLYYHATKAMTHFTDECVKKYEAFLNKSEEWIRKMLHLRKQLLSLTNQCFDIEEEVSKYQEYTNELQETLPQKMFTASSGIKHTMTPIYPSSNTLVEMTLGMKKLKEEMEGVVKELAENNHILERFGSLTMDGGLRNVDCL

[4] = biological target: Leucine-rich repeat serine/threonine-protein kinase 2 (Homo sapiens, UniProt Q5S007, G2019S); test: Inhibition of GST-tagged LRRK2 G2019S mutant (1326 to 2527 residues) (unknown origin) using peptide as substrate incubated for 15 mins in presence of ATP by immunoblotting analysis
Chain of Leucine-rich repeat serine/threonine-protein kinase 2 (Homo sapiens, UniProt Q5S007, G2019S) (Q5S007 whole entry G2019S, the tested form may be a part): as the sequence (Q5S007 whole entry) above, with G2019S counted along it

[5] = biological target: MAP/microtubule affinity-regulating kinase 3 (Homo sapiens) (UniProt P27448); test: Inhibition of MARK3 (unknown origin) at 1 uM incubated for 30 mins in presence of [gamma-33P]ATP by multidrop micro reagent based assay relative to control; values are per cent of control
[6] = biological target: MAP kinase-interacting serine/threonine-protein kinase 2 (Homo sapiens) (UniProt Q9HBH9); test: Inhibition of MNK2 (unknown origin) at 1 uM incubated for 30 mins in presence of [gamma-33P]ATP by multidrop micro reagent based assay relative to control; values are per cent of control
Chain of MAP kinase-interacting serine/threonine-protein kinase 2 (Homo sapiens) (Q9HBH9 whole entry, looked up): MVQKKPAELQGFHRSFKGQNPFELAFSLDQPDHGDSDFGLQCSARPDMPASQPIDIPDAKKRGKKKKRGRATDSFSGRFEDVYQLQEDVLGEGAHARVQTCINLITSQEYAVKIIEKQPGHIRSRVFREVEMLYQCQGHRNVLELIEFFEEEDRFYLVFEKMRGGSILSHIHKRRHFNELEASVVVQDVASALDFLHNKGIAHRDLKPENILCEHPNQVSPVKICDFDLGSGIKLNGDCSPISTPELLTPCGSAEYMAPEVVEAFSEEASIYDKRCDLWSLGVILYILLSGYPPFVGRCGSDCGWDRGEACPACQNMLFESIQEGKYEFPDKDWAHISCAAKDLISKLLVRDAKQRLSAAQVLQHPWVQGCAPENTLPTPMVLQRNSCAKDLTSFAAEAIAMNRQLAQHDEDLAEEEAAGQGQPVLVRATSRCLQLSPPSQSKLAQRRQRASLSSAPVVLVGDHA

[7] = biological target: Mitogen-activated protein kinase 8 (Homo sapiens) (UniProt P45983); test: Inhibition of JNK1 (unknown origin) at 1 uM incubated for 30 mins in presence of [gamma-33P]ATP by multidrop micro reagent based assay relative to control; values are per cent of control
Chain of Mitogen-activated protein kinase 8 (Homo sapiens) (P45983 whole entry): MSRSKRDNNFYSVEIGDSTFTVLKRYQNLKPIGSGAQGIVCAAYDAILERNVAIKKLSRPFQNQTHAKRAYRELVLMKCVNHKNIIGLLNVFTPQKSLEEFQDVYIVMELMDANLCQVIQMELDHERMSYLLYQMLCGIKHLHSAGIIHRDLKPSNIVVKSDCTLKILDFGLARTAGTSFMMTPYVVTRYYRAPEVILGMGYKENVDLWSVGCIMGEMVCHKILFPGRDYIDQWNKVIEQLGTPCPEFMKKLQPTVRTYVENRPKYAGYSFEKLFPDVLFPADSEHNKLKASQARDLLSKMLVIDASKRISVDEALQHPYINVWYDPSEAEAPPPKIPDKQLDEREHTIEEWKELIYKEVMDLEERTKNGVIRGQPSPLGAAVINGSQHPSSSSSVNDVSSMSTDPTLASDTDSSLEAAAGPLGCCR

[8] = biological target: Calcium/calmodulin-dependent protein kinase type 1 (Homo sapiens) (UniProt Q14012); test: Inhibition of CaMK1 (unknown origin) at 1 uM incubated for 30 mins in presence of [gamma-33P]ATP by multidrop micro reagent based assay relative to control; values are per cent of control
Chain of Calcium/calmodulin-dependent protein kinase type 1 (Homo sapiens) (Q14012 whole entry, looked up): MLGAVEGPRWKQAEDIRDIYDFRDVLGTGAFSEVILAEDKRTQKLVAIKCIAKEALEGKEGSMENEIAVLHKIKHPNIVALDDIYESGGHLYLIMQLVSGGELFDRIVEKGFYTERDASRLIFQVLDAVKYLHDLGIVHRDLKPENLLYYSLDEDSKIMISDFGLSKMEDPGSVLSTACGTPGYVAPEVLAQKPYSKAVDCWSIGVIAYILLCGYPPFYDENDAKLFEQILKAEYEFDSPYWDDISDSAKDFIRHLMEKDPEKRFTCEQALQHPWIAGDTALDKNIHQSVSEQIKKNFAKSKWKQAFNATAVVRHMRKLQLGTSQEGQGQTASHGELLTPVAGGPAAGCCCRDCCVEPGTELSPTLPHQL

[9] = biological target: Serine/threonine-protein kinase Nek6 (Homo sapiens) (UniProt Q9HC98); test: Inhibition of NEK6 (unknown origin) at 1 uM incubated for 30 mins in presence of [gamma-33P]ATP by multidrop micro reagent based assay relative to control; values are per cent of control
[10] = biological target: Serine/threonine-protein kinase PAK 6 (Homo sapiens) (UniProt Q9NQU5); test: Inhibition of PAK6 (unknown origin) at 1 uM incubated for 30 mins in presence of [gamma-33P]ATP by multidrop micro reagent based assay relative to control
[11] = biological target: Ephrin type-A receptor 2 (Homo sapiens) (UniProt P29317); test: Inhibition of EPH A2 (unknown origin) at 1 uM incubated for 30 mins in presence of [gamma-33P]ATP by multidrop micro reagent based assay relative to control; values are per cent of control
[12] = biological target: Dual specificity mitogen-activated protein kinase kinase 1 (Homo sapiens) (UniProt Q02750); test: Inhibition of MKK1 (unknown origin) at 1 uM incubated for 30 mins in presence of [gamma-33P]ATP by multidrop micro reagent based assay relative to control; values are per cent of control
Chain of Dual specificity mitogen-activated protein kinase kinase 1 (Homo sapiens) (Q02750 whole entry): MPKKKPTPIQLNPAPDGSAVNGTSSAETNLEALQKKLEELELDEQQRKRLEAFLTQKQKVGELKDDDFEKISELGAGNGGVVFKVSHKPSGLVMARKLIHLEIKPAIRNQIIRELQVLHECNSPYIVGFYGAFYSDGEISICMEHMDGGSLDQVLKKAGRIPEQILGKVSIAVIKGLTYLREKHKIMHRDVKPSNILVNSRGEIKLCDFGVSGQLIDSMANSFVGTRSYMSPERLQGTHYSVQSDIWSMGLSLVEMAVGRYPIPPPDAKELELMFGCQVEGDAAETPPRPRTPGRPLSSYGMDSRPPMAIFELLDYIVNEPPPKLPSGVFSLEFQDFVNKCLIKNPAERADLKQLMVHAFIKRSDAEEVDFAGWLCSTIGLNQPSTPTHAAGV

[13] = biological target: Serine/threonine-protein kinase PLK1 (Homo sapiens) (UniProt P53350); test: Inhibition of PLK1 (unknown origin) at 1 uM incubated for 30 mins in presence of [gamma-33P]ATP by multidrop micro reagent based assay relative to control; values are per cent of control
Chain of Serine/threonine-protein kinase PLK1 (Homo sapiens) (P53350 whole entry): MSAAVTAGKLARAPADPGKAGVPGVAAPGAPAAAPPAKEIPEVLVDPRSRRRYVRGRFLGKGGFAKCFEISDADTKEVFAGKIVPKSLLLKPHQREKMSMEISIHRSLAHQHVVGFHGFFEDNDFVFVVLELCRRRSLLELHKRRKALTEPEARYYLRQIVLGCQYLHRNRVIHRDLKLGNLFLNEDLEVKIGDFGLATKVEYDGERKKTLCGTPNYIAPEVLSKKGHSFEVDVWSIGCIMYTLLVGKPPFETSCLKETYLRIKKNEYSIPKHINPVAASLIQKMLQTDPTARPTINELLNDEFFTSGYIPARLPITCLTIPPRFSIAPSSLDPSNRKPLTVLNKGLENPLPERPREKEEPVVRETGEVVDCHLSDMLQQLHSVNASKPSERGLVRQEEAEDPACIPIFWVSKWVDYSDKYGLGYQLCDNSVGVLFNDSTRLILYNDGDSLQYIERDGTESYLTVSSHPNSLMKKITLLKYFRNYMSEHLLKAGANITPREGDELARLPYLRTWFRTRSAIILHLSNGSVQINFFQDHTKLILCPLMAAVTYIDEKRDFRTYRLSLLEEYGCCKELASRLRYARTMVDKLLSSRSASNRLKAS

[14] = biological target: T1, Leucine-rich repeat serine/threonine-protein kinase 2; test: Inhibition of LRRK2 (unknown origin) at 1 uM incubated for 30 mins in presence of [gamma-33P]ATP by multidrop micro reagent based assay relative to control; values are per cent of control
[15] = biological target: Ribosomal protein S6 kinase alpha-1 (Homo sapiens) (UniProt Q15418); test: Inhibition of RSK1 (unknown origin) at 1 uM incubated for 30 mins in presence of [gamma-33P]ATP by multidrop micro reagent based assay relative to control; values are per cent of control
[16] = biological target: Serine/threonine-protein kinase pim-3 (Homo sapiens) (UniProt Q86V86); test: Inhibition of PIM3 (unknown origin) at 1 uM incubated for 30 mins in presence of [gamma-33P]ATP by multidrop micro reagent based assay relative to control; values are per cent of control

C[C@@H](N)[C@H]1CC[C@H](C(=O)Nc2ccncc2)CC1
inhibition [1]: inactive
inhibition [2]: inactive

CCn1c(-c2nonc2N)nc2cnc(Oc3cccc(NC(=O)c4ccc(OCCN5CCOCC5)cc4)c3)cc21 [GSK-269962A]
inhibition [1]: inactive
residual activity [3]: 77%
pIC50 [4]: 5.64
residual activity [5]: 67%
residual activity [6]: 51%
inhibition [2]: inactive
residual activity [7]: 105%
residual activity [8]: 122%
residual activity [9]: 82%
residual activity [10]: 106%
residual activity [11]: 108%
residual activity [12]: 54%
residual activity [13]: 105%
residual activity [14]: 71%
residual activity [15]: 12%
residual activity [16]: 35%

O=S(=O)(c1cccc2cnccc12)N1CCCNCC1 [FASUDIL]
pIC50 [4]: < 4.52

CCN(CC)CCNC(=O)c1c(C)[nH]c(/C=C2\C(=O)Nc3ccc(F)cc32)c1C
inhibition [1]: inactive
residual activity [3]: 54%
inhibition [2]: inactive
residual activity [15]: 78%
residual activity [16]: 50%

Cc1cncc2cccc(S(=O)(=O)N3CCCNC[C@@H]3C)c12
inhibition [1]: inactive
residual activity [3]: 98%
pIC50 [4]: 6.82
residual activity [5]: 56%
residual activity [6]: 49%
inhibition [2]: inactive
residual activity [7]: 96%
residual activity [8]: 105%
residual activity [9]: 99%
residual activity [10]: 103%
residual activity [11]: 49%
residual activity [12]: 69%
residual activity [13]: 105%
residual activity [14]: 20%
residual activity [15]: 57%

CC1=C(C(=O)Nc2cc3cn[nH]c3cc2F)C(c2ccc(C(F)(F)F)cc2)CC(=O)N1 (stereo not given)
inhibition [1]: inactive
residual activity [3]: 101%
pIC50 [4]: < 4.00
residual activity [5]: 98%
residual activity [6]: 88%
inhibition [2]: inactive
residual activity [7]: 111%
residual activity [8]: 102%
residual activity [9]: 87%
residual activity [10]: 109%
residual activity [11]: 105%
residual activity [12]: 61%
residual activity [13]: 102%
residual activity [14]: 98%
residual activity [15]: 20%
residual activity [16]: 89%
